Values after ≈ are worked out from the molar mass of the structure shown. Active and inactive are the calls of the source. The calls are words filed in the database; no cut-off is given here.
Legend:
[1] = biological target: T1, Probable G-protein coupled receptor 142 (Mus musculus) (UniProt Q7TQN9); assay: Agonist activity at GPR142 in mouse islets assessed as potentiation of glucose-stimulated insulin secretion at 3 to 10 uM in presence of 16 mM glucose
T1 sequence (whole entry): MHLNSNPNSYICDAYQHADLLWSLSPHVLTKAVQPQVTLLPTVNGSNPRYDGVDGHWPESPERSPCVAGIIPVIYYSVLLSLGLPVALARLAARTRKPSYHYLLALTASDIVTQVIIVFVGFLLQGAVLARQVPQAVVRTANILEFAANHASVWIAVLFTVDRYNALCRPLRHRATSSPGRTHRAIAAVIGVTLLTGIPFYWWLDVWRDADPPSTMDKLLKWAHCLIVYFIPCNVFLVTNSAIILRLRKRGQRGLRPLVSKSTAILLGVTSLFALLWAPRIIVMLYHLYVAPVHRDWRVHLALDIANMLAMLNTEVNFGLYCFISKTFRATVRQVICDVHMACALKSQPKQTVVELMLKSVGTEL
Outline: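 Ex vivo insulin secretion in freshly isolated mouse islets, tested at low (2 mM) and high (16 mM) glucose. GLP-1 was run as a reference in the same experiment. Each treatment was compared with vehicle by 1-way ANOVA.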

[2] = Metabolic stability in mouse liver microsomes assessed as compound remaining at 1 uM measured after 30 mins; assay type: ADME; settings: read-out: Stability
[3] = system: Mus musculus; assay: Antihyperglycemic activity in fasted C57BL/6 mouse assessed as reduction in glucose AUC (0 to 120 mins) at 1 mg/kg, po administered prior to dextrose challenge by oral glucose tolerance test; assay type: functional; parameters: scale not given: the % may be the effect or the level left
Outline: (§1)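 Lean mice given the compound orally (1 to 30 mpk), then orally challenged with 5 g/kg dextrose. Glucose excursion expressed as AUC0–120 min reduction versus vehicle. N = 7 per group; ANOVA with Dunnett's post-test.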

[4] = Oral bioavailability in Sprague-Dawley rat at 2 mg/kg; assay type: ADME, organism-based; settings: in vivo
[5] = Apparent permeability in pig LLC-PK1 cells at 5 uM measured after 3 hrs; assay type: ADME, cell-based, Sus scrofa
[6] = Unbound clearance in Sprague-Dawley rat plasma at 1 mg/kg, iv or 2 mg/kg, po; assay type: ADME, organism-based; settings: in vivo
Outline: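 Rat pharmacokinetic study; plasma clearance corrected for plasma protein binding as Clu = Clp/fu, where fu is the unbound fraction in plasma.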

[7] = Drug level in fasted C57BL/6 mouse plasma at 1 mg/kg, po measured after 2.5 hrs post dose; assay type: ADME, organism-based
Outline: (§2)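 Plasma sampled from the oral glucose tolerance test mice (5 g/kg dextrose challenge) at 2.5 h after oral dosing. Total drug level measured; free level derived using the unbound plasma fraction.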

[8] = system: Mus musculus; assay: Antihyperglycemic activity in fasted C57BL/6 mouse assessed as reduction in glucose AUC (0 to 120 mins) at 3 mg/kg, po administered prior to dextrose challenge by oral glucose tolerance test; assay type: functional; parameters: scale not given: the % may be the effect or the level left; outline: as §1
[9] = Plasma clearance in Sprague-Dawley rat at 1 mg/kg, iv or 2 mg/kg, po; assay type: ADME, organism-based
[10] = Half life in Sprague-Dawley rat at 1 mg/kg, iv or 2 mg/kg, po; assay type: ADME, organism-based; settings: in vivo
[11] = Metabolic stability in rat liver microsomes assessed as compound remaining at 1 uM measured after 30 mins; assay type: ADME; settings: read-out: Stability
[12] = Lipophilicity, log D of the compound at pH 7; assay type: physicochemical; settings: buffer
[13] = Fraction unbound in Sprague-Dawley rat plasma at 1 mg/kg, iv or 2 mg/kg, po; assay type: ADME, organism-based
[14] = biological target: T2, Probable G-protein coupled receptor 142 (Homo sapiens, UniProt Q7Z601); assay: Agonist activity at human GPR142 expressed in CHO cells measured for 3 to 5 mins by Fluo-4AM dye-based FLIPR assay; assay type: cell-based
T2 sequence (Q7Z601 whole entry): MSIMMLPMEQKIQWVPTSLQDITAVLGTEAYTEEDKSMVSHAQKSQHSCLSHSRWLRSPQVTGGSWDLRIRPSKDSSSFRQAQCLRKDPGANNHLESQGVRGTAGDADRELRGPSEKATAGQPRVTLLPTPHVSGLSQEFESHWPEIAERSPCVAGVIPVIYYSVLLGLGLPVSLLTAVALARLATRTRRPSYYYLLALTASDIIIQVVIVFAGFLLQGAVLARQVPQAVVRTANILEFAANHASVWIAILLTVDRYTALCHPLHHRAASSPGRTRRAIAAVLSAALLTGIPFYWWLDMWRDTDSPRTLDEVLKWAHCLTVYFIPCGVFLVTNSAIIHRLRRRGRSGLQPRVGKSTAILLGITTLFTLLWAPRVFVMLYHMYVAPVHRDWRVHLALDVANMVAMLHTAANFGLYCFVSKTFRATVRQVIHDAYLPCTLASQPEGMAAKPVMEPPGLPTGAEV

[15] = biological target: T2, Probable G-protein coupled receptor 142; assay: Agonist activity at human GPR142 expressed in CHO cells measured after 30 to 60 mins by IP-One assay; assay type: cell-based
[16] = system: Mus musculus; assay: Antihyperglycemic activity in fasted C57BL/6 mouse assessed as reduction in glucose AUC administered prior to dextrose challenge measured after 90 mins by oral glucose tolerance test; assay type: functional
[17] = biological target: Cytochrome P450 2D6 (Homo sapiens, UniProt P10635); assay: Inhibition of CYP2D6 (unknown origin); assay type: ADME
Cytochrome P450 2D6, sequence (P10635 whole entry): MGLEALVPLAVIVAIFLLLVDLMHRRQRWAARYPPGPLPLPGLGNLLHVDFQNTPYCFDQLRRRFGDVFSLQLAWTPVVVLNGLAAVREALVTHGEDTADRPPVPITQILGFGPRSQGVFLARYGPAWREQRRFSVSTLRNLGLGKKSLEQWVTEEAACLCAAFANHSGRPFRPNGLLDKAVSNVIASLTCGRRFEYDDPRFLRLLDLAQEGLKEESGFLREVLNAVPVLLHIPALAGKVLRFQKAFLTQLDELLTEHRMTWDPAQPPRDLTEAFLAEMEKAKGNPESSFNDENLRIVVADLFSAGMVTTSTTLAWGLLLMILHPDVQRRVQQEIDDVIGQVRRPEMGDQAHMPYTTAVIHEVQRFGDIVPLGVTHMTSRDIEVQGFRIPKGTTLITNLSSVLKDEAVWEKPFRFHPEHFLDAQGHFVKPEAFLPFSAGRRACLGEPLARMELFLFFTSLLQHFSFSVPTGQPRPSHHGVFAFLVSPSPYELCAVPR

[18] = biological target: T3, Probable G-protein coupled receptor 142 (Mus musculus, UniProt Q7TQN9); assay: Agonist activity at mouse GPR142 expressed in CHO cells measured for 3 to 5 mins by Fluo-4AM dye-based FLIPR assay; assay type: cell-based
T3 sequence (Q7TQN9 whole entry): T1 sequence (whole entry)

[19] = biological target: Cytochrome P450 3A4 (Homo sapiens, UniProt P08684); assay: Inhibition of CYP3A4 (unknown origin); assay type: ADME
[20] = Fraction unbound in fasted C57BL/6 mouse plasma at 30 mg/kg, po measured after 2.5 hrs post dose; assay type: ADME, organism-based; settings: in vivo
[21] = system: Mus musculus; assay: Antihyperglycemic activity in fasted C57BL/6 mouse assessed as reduction in glucose AUC (0 to 120 mins) at 30 mg/kg, po administered prior to dextrose challenge by oral glucose tolerance test; assay type: functional; parameters: scale not given: the % may be the effect or the level left; outline: as §1
[22] = Drug level in fasted C57BL/6 mouse plasma at 3 mg/kg, po measured after 2.5 hrs post dose; assay type: ADME, organism-based; outline: as §2
[23] = biological target: T3, Probable G-protein coupled receptor 142; assay: Agonist activity at mouse GPR142 expressed in CHO cells measured after 30 to 60 mins by IP-One assay; assay type: cell-based
[24] = Drug level in fasted C57BL/6 mouse plasma at 30 mg/kg, po measured after 2.5 hrs post dose; assay type: ADME, organism-based; outline: as §2
[25] = Solubility of the compound in PBS at pH 7; assay type: physicochemical
[26] = Solubility of the compound in PBS at pH 2; assay type: physicochemical
[27] = biological target: Sodium channel protein type 5 subunit alpha (Homo sapiens, UniProt Q14524); assay: Inhibition of Nav1.5 (unknown origin)
Sodium channel protein type 5 subunit alpha, sequence (Q14524 whole entry): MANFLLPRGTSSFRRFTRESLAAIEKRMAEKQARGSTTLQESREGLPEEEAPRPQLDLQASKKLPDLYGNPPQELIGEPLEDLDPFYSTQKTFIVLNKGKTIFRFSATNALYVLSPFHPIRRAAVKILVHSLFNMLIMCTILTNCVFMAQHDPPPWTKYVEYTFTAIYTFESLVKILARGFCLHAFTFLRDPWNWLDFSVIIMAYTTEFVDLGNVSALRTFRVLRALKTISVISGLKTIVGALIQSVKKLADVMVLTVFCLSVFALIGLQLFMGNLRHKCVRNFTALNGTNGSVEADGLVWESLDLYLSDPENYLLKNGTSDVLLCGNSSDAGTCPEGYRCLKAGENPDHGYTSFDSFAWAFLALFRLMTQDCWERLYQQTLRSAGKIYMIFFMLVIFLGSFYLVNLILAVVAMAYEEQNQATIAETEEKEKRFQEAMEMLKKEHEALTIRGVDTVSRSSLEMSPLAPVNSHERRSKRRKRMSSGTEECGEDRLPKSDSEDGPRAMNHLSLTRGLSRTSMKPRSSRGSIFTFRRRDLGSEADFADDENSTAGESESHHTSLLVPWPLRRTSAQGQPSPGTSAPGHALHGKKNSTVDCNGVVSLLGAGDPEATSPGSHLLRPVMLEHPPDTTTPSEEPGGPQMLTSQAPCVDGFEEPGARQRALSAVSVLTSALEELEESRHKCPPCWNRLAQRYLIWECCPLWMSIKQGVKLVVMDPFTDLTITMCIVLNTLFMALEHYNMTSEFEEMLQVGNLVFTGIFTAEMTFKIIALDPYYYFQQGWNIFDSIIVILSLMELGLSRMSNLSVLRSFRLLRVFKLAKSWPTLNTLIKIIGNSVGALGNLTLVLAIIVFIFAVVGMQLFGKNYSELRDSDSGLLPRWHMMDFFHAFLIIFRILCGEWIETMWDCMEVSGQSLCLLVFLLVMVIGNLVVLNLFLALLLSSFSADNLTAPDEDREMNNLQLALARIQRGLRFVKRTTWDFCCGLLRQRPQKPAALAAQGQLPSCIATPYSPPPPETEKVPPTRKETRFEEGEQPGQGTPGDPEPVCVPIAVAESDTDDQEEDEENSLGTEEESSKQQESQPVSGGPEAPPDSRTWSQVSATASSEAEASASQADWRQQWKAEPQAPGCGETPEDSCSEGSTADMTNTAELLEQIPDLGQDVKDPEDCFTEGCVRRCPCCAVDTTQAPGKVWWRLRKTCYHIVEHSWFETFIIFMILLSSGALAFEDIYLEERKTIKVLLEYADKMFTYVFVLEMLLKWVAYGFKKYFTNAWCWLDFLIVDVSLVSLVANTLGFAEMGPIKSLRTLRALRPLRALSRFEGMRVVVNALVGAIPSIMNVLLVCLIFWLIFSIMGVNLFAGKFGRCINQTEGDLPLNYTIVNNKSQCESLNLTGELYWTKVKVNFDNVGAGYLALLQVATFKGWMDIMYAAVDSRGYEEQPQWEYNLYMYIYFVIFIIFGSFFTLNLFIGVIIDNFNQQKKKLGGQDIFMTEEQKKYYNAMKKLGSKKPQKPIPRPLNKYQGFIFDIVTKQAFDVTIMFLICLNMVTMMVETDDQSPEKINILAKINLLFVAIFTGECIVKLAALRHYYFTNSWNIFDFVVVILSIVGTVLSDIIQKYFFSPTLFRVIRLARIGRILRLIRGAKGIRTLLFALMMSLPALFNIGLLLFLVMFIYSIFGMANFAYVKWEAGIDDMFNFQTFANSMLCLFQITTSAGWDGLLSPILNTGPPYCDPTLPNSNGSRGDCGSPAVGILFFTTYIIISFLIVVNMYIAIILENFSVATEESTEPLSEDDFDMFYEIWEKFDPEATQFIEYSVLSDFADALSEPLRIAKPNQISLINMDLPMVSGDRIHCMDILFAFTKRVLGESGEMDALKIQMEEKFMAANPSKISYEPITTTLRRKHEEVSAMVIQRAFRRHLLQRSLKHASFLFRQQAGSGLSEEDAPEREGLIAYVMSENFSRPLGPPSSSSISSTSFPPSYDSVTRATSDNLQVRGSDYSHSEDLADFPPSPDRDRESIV

[28] = biological target: Voltage-dependent L-type calcium channel subunit alpha-1C (Homo sapiens, UniProt Q13936); assay: Inhibition of Cav1.2 (unknown origin)
Voltage-dependent L-type calcium channel subunit alpha-1C, sequence (Q13936 whole entry): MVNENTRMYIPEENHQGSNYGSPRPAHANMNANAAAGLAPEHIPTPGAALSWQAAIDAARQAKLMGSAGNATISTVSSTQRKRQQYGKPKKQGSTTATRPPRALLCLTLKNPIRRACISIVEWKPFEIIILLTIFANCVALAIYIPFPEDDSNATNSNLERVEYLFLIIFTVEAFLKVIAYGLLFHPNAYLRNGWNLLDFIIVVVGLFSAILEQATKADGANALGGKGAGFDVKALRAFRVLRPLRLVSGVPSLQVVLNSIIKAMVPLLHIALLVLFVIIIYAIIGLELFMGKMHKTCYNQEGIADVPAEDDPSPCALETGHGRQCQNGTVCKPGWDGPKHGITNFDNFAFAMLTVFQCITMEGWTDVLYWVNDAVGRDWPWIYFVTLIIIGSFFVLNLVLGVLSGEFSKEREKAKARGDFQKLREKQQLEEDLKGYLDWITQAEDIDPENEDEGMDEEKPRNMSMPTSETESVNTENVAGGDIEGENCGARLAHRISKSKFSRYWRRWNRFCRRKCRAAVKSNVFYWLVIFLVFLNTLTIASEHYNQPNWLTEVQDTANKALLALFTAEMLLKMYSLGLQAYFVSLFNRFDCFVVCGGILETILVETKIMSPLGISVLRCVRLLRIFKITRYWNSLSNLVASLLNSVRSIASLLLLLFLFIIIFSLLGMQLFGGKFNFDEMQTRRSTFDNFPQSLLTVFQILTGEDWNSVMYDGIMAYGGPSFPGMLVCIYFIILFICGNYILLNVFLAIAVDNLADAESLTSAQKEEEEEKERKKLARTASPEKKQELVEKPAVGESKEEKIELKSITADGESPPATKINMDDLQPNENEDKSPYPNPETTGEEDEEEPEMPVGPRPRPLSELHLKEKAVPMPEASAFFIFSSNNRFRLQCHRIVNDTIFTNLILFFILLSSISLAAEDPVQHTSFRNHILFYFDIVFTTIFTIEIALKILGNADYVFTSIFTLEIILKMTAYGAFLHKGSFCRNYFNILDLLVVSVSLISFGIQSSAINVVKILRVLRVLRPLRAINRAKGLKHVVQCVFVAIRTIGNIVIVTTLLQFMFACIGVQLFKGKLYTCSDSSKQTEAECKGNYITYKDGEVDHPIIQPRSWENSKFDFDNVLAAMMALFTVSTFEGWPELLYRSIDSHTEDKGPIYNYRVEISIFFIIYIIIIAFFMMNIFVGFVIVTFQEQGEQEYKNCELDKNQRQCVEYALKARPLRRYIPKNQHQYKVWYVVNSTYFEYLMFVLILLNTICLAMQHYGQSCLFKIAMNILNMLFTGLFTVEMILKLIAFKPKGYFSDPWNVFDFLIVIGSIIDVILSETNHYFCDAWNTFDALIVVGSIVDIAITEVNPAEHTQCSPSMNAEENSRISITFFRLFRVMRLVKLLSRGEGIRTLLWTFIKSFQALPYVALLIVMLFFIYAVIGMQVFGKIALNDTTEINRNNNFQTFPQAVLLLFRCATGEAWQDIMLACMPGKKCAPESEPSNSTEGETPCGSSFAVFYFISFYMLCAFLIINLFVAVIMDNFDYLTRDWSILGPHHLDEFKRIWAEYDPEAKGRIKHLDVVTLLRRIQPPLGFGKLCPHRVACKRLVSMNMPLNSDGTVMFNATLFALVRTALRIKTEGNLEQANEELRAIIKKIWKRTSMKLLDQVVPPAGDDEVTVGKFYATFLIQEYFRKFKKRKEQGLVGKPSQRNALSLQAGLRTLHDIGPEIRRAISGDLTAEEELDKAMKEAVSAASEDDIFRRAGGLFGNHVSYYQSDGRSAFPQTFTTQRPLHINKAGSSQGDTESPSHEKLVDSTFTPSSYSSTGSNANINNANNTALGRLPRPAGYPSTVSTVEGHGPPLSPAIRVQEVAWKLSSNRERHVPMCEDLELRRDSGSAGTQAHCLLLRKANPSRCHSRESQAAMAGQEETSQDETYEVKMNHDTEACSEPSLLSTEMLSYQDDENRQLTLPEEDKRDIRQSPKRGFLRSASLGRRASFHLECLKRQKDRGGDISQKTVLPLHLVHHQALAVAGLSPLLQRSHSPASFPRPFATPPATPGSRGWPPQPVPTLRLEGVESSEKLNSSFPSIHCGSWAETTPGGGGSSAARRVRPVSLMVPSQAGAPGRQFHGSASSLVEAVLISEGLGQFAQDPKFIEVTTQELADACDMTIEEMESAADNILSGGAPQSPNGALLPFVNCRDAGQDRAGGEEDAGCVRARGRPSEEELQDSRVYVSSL

[29] = Metabolic stability in human liver microsomes assessed as compound remaining at 1 uM measured after 30 mins; assay type: ADME; settings: read-out: Stability

Activity [1]: Active
remaining at 0.5 h, 1 µM [2]: 63%
bioavailability [4]: 56%
Papp at 3 h, 5 µM [5]: 28 ×10⁻⁶ cm/s
CL free [6]: 1000 mL/min/kg
concentration at 2.5 h [7]: 44 nM
clearance [9]: 13 mL/min/kg
half-life [10]: 54 min
remaining at 0.5 h, 1 µM [11]: 75%
logD [12]: 2.42
fraction unbound [13]: 0.013
EC50 [14]: 0.025 µM
EC50 [15]: 0.012 µM
IC50 [17]: 9.4 µM
EC50 [18]: 0.027 µM
IC50 [19]: 15 µM
Cp(f) [20]: 149 nM
concentration at 2.5 h [22]: 274 nM
EC50 [23]: 0.003 µM
concentration at 2.5 h [24]: 11500 nM
solubility [25]: 5 µM (≈ 2.14 µg/mL)
solubility [26]: 170 µM (≈ 72.6 µg/mL)
remaining at 0.5 h, 1 µM [29]: 56%
SMILES: Cc1nccn1-c1ccc(-c2cn(CC(=O)Nc3cccc(Cl)c3Cl)nn2)cc1
Activity [3]: 49%
Activity [8]: 79%
Activity [16]: Dose-dependent effect
Activity [21]: 89%
IC50 [27]: 21 µM
IC50 [28]: 21 µM

Source: ChEMBL document CHEMBL3864182, “Discovery and Optimization of a Novel Triazole Series of GPR142 Agonists for the Treatment of Type 2 Diabetes” (ACS Med Chem Lett, 2016)
